Shown are actives, neighbours in structure and some others; about 2.3% of the full set was active somewhere.
DENV2 CPE – inhibitors of DENV2 cytopathic effect. DENV2-infected cells, cytopathic effect rescue, plate reader. CPE inhibition, % at 9.99 µM. actives 1.7% (n = 350,000). AID 651640; in the data active = CPE inhibition above about 20%, passing the limit was not always enough; inconclusive = no clear call, values can overlap the other calls; tested in BHK-21 cells
Cneo AK release – Cryptococcus neoformans lysis via adenylate kinase release; C. neoformans lysis, adenylate kinase release luminescence, 4 h; normalised: neutral wells 0, clomiphene wells 100; lysis activity, % at 15 µM; actives 0.2% (n = 360,000);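 active = mean lysis activity across replicates of at least 80%, whatever share of replicates individually reach that level; inactive = mean lysis activity below 80%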
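read-out = cell lysis signal | test system = log-phase Cryptococcus neoformans yeast cells | input = cells at 5 × 10^6 per mL | medium = fresh YPD growth medium | signal = luminescent adenylate kinase detection reagent | timing = 4 h at 37 °C static, read 1 h later | dosing = single dose | controls = Clomiphene as positive lysis control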
F508del corr – correctors of CFTR F508del function in bronchial epithelial cells | CFBE cells, YFP halide quenching; stimulated with forskolin plus potentiator P3; % fluorescence drop versus neutral controls | activity (quench increase), % at 7.58 µM | actives 0.36% (n = 350,000) | AID 720511;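 active = mean added fluorescence quench of at least 8% versus neutral control, with both replicates also reaching 8%; inconclusive = only one of the mean or replicate conditions met; inactive = mean below 8% and not both replicates reaching 8%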;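 also: cells transiently co-express mutant CFTR-F508del with the halide-sensitive YFP; corrector assay measuring rescue of mutant channel to the surface after 24 h compound exposure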
PDI turbidity – PDI (human) enzyme inhibition; P07237; PDI insulin aggregation turbidity, A650, 90 min; inhibition, % at 10 µM; actives 0.052% (n = 350,000); AID 588391;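 active = mean inhibition across replicates of 30% or more, whatever share of single replicates reach that level; inconclusive = mean inhibition below 30% while every single replicate reaches 30%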
Target sequence (P07237 whole entry, looked up): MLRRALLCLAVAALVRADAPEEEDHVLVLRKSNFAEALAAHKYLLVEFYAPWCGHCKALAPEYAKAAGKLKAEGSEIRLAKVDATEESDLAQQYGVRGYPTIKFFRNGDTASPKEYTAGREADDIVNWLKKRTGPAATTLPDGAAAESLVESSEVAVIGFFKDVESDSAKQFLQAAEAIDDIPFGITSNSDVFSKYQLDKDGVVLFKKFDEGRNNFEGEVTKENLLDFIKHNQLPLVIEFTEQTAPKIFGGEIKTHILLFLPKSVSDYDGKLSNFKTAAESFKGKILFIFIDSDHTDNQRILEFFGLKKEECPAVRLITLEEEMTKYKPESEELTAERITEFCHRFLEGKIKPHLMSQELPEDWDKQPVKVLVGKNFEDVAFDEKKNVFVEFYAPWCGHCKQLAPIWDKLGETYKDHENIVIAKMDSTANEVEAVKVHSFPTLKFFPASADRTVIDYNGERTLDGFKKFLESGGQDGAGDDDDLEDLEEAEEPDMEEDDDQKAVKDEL
C2C12 statin – suppressors of simvastatin-induced myotoxicity in C2C12 myotubes; ATP luminescence, 48 h; scaled: DMSO 0, geranylgeraniol control 100; rescue of ATP level, % at 7.49 µM; actives 0.78% (n = 330,000);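 active = mean ATP rescue above about 67%, or every replicate alone reaching that limit, limit read from the data, passing the limit was not always enough; inconclusive = no clear call, values can overlap the other calls; inactive = mean under the limit and some replicate under it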;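 also: myotubes were challenged with 10 µM simvastatin during compound exposure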
ERp5 inh – blocks human ERp5 reductase activity on insulin | Q15084 | ERp5 insulin aggregation, absorbance 650 nm, 90 min | inhibition, % at 9.99 µM | actives 0.05% (n = 350,000) | AID 651711;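 active = mean replicate inhibition above about 25%, with every replicate also reaching it, limit read from the data, passing the limit was not always enough; inconclusive = only one of those two criteria met; inactive = neither criterion met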
Of the large screens only hits and unclear results are named; the others gave an inactive call.

CC(C)NC(=O)Nc1cccc2c1O[C@@H](CN(C)C(=O)Nc1ccccc1)[C@H](C)CN([C@H](C)CO)C2=O	none (no result: PDI turbidity)
CC(C)NC(=O)Nc1cccc2c1O[C@H](CN(C)C(=O)Nc1ccccc1)[C@@H](C)CN([C@@H](C)CO)C2=O	DENV2 CPE 48 (no result: PDI turbidity)
Cc1ccccc1OCC(=O)OCC(=O)NCCNC(=O)COC(=O)COc1ccccc1C	DENV2 CPE 44 (no result: Cneo AK release)
C[C@H](CO)N1C[C@H](C)[C@H](CN(C)C(=O)Nc2ccc(F)cc2)OCCCC[C@H](C)Oc2ccc(NS(=O)(=O)c3ccc(Cl)cc3)cc2C1=O	none (no result: PDI turbidity, C2C12 statin)
O=C(NCc1ccc(F)cc1)[C@H]1[C@H](CO)[C@H]2Cn3c(cccc3=O)[C@@H]1N2C(=O)c1cnccn1	none (no result: PDI turbidity)
CNC[C@H]1OCCCC[C@@H](C)Oc2ccc(NS(=O)(=O)c3cn(C)cn3)cc2C(=O)N([C@@H](C)CO)C[C@H]1C	DENV2 CPE 64 (no result: PDI turbidity, C2C12 statin, ERp5 inh)
Cc1cc2ncn(/N=C/c3ccc([N+](=O)[O-])o3)c2cc1C	C2C12 statin 86.7 (no result: DENV2 CPE)
C#CCOCCOCCOCCNc1nc(N2CCOCC2)nc(N2CCN(C(=O)[C@H](CCCN=C(N)N)n3cc(C(N)[C@@H](C)CC)nn3)CC2)n1 (stereo partly drawn)	DENV2 CPE 119
CC1(C)OC(=O)C2=C(C[C@@H](C3CCCCC3)O[C@H]2c2ccc(F)cc2)O1	DENV2 CPE 55.2 (no result: PDI turbidity)
CCCCC1=CC2=C(c3ccco3)C(=O)C(C)(OC(=O)c3ccc(OC)cc3)C(=O)C2=CN1CC1CC1 (stereo not drawn)	none
CC(C)NC(=O)N(C)C[C@@H]1Oc2cc(C3=CCCC3)ccc2S(=O)(=O)N([C@@H](C)CO)C[C@@H]1C	none (no result: DENV2 CPE, PDI turbidity)
C[C@@H]1CCCCO[C@H](CN(C)C(=O)Nc2cccc3ccccc23)[C@@H](C)CN([C@@H](C)CO)C(=O)c2cc(NS(=O)(=O)c3ccccc3)ccc2O1	DENV2 CPE 34 (no result: Cneo AK release, PDI turbidity, C2C12 statin)
COc1ccccc1C(=O)Nc1ccc2c(c1)OC[C@H](C)N(C(C)=O)C[C@H](C)[C@H](OC)CN(C)C2=O	Cneo AK release 101 (no result: DENV2 CPE, PDI turbidity)
C[C@@H]1CCCCO[C@@H](CN(C)S(=O)(=O)c2cn(C)cn2)[C@@H](C)CN([C@H](C)CO)C(=O)c2cc(NS(=O)(=O)c3ccc(Cl)cc3)ccc2O1	DENV2 CPE 36.8 (no result: PDI turbidity, C2C12 statin)
COc1cc(C2CC(=O)Oc3c(C(CCN4CCCC(C)C4)c4ccc(N(C)C)cc4)c(OC)cc(OC)c32)cc(OC)c1OC (stereo not drawn)	DENV2 CPE 51
C[C@H](CO)N1C[C@H](C)[C@@H](CN(C)S(C)(=O)=O)Oc2ccc(NC(=O)C3CCCCC3)cc2CC1=O	none (no result: PDI turbidity)
C[C@@H]1CCCCO[C@H](CN(C)Cc2ccc(C(F)(F)F)cc2)[C@@H](C)CN([C@@H](C)CO)C(=O)c2cc(NC(=O)Cc3ccccc3)ccc2O1	none (no result: PDI turbidity, ERp5 inh)
CNC(=O)C[C@@H]1CC[C@H]2[C@H](COc3ccc(NC(=O)Nc4c(C)noc4C)cc3C(=O)N2C)O1	none (no result: DENV2 CPE, Cneo AK release, PDI turbidity, ERp5 inh)
C[C@H]1CN([C@@H](C)CO)C(=O)c2cccc(NC(=O)C3CCOCC3)c2O[C@H]1CN(C)Cc1ccc(C(F)(F)F)cc1	none (no result: PDI turbidity)
NC(c1csc(Nc2ccc(C(=O)NCCO)cc2)n1)C1CCCCC1 (stereo not drawn)	DENV2 CPE 22
O=S1(=O)CCO[C@H]2Cc3ccccc3[C@H]2N1Cc1ccc(Cl)cc1	DENV2 CPE 85
CN1C(=O)c2cc(NC(=O)c3cccs3)ccc2OC[C@@H]2O[C@@H](CC(=O)O)CC[C@@H]21	none (no result: DENV2 CPE, Cneo AK release, PDI turbidity, ERp5 inh)
C[C@H]1CN([C@@H](C)CO)C(=O)c2cc(C#Cc3ccccc3F)cnc2O[C@H]1CN(C)C(=O)C1CCOCC1	none (no result: PDI turbidity)
CC(C)(C)c1csc(NC(=O)c2cccs2)n1	none (no result: DENV2 CPE, F508del corr, ERp5 inh)
C[C@H](CO)N1C[C@H](C)[C@H](CN(C)C(=O)Nc2cccc3ccccc23)OCCCC[C@H](C)Oc2ccc(NS(=O)(=O)c3cn(C)cn3)cc2C1=O	DENV2 CPE 103 (no result: PDI turbidity, C2C12 statin, ERp5 inh)
Nc1ncc(-c2ccc(F)cc2)nc1N1CCN(CCO)CC1	DENV2 CPE 27
OC[C@@H]1[C@@H](c2ccc(-c3ccc(F)cc3)cc2)[C@@H]2CN(Cc3ccccn3)CCCCN12	DENV2 CPE 63 (no result: PDI turbidity, C2C12 statin)
CCC(C)Nc1nc(N)c([N+](=O)[O-])c(NCCO)n1 (stereo not drawn)	DENV2 CPE 94 (no result: Cneo AK release, C2C12 statin)
C/C=C/c1cccc(-c2nc(C(=O)NCCC)cc3c2[C@H](CCO)N([S@@](=O)C(C)(C)C)C3)c1	none (no result: Cneo AK release, PDI turbidity, C2C12 statin)
C[C@@H]1CN([C@H](C)CO)C(=O)c2cc(NC(=O)CCCN(C)C)ccc2O[C@@H](C)CCCCO[C@H]1CN(C)Cc1ccc2c(c1)OCO2	none (no result: PDI turbidity)
CC(C)(C)CNC(=O)c1cccc2c1C(=O)c1ccc(N3CCCC3)cc1S2(=O)=O	DENV2 CPE 29
COc1ccc(CNC(=O)C[C@H]2CC[C@H]3[C@H](COc4ccc(NC(=O)C5CC5)cc4C(=O)N3C)O2)cc1	none (no result: PDI turbidity)
COc1ccc(S(=O)(=O)N(C)C[C@H]2Oc3ccc(NC(=O)C4CCCCC4)cc3CC(=O)N([C@H](C)CO)C[C@H]2C)cc1	DENV2 CPE 22.0 (no result: PDI turbidity)
CCNC(=O)[C@@H]1[C@@H](CO)[C@@H]2Cn3c(ccc(-c4ccc(F)cc4)c3=O)[C@H]1N2C(C)=O	none (no result: PDI turbidity)
O=C(C[C@@H]1CC[C@@H](NC(=O)C2CCC2)[C@@H](CO)O1)NC1CCC1	none (no result: PDI turbidity)
C[C@H](CO)N1C[C@H](C)[C@@H](CN(C)S(=O)(=O)c2cn(C)cn2)Oc2ccc(NS(=O)(=O)c3cccs3)cc2CC1=O	none (no result: PDI turbidity)
CN(C)CC#Cc1ccc([C@@H]2[C@@H](CO)N3CCCCN(C(=O)C4CCC4)C[C@@H]23)cc1	none (no result: PDI turbidity)
CN1C(=O)c2cc(NC(=O)c3cccc(F)c3)ccc2OC[C@@H]2O[C@H](CC(=O)O)CC[C@@H]21	none (no result: PDI turbidity, ERp5 inh)
O=C1CCN(Cc2ccccc2)CCN1[C@H](COc1ccccc1)Cc1ccccc1	none
C[C@@H]1CN([C@H](C)CO)C(=O)c2cc(NC(=O)Cc3ccccc3)ccc2O[C@@H](C)CCCCO[C@@H]1CN(C)C	none (no result: PDI turbidity)
CC=Cc1ccc2n(c1=O)C[C@@H]1[C@@H](CO)[C@H](C(=O)N3CCOCC3)[C@H]2N1CC1CCCC1 (mixture of isomers)	DENV2 CPE 36 (no result: F508del corr, PDI turbidity)
CN(C(=O)c1ccc(NC(=O)Cc2ccc(NC(=O)C3CCN(C(=O)C4CCCCC4)CC3)cc2)cc1)C1CCCC1	DENV2 CPE 86
Cc1ccc(N2C(=O)c3ccc(C(=O)Nc4cccnc4)cc3C2=O)c(C)c1	C2C12 statin 89.9 (no result: DENV2 CPE, F508del corr, ERp5 inh)
CO[C@@H]1CN(C)C(=O)c2cc(NC(=O)Nc3cccc(F)c3)ccc2OC[C@@H](C)N(C(=O)Nc2cccc(F)c2)C[C@H]1C	none (no result: PDI turbidity)
Cc1noc(C)c1NC(=O)N(C)C[C@@H]1Oc2ccc(NS(=O)(=O)c3ccc(F)cc3)cc2CC(=O)N([C@H](C)CO)C[C@H]1C	none (no result: PDI turbidity)
C[C@@H]1CCCCO[C@@H](CN(C)Cc2ccccc2)[C@H](C)CN([C@H](C)CO)C(=O)c2cc(NC(=O)Nc3ccc(F)cc3)ccc2O1	DENV2 CPE 41 (no result: PDI turbidity, C2C12 statin)
Nc1nc2c(ncn2[C@@H]2O[C@H](C(=O)NCC(c3ccccc3)c3ccccc3)[C@@H](O)[C@H]2O)c(=O)[nH]1	none (no result: Cneo AK release, PDI turbidity, C2C12 statin)
COc1ccc2c3c(n(C)c2c1)[C@H](CO)N(C(=O)Nc1ccc(F)cc1)CC31CN(C(=O)c2cccnc2)C1	DENV2 CPE 25 (no result: Cneo AK release, PDI turbidity, C2C12 statin)
CN1C(=O)N[C@@H]2c3ccccc3O[C@@]1(C)[C@@H]2CO	DENV2 CPE 20.5 (no result: PDI turbidity, C2C12 statin)
CCCCCNC(=O)c1[nH]c(C(F)(F)F)nc1-c1ccccc1	DENV2 CPE 28.1 (no result: PDI turbidity)
CCSc1ncc(/C=N/Nc2ccccc2)n1C	C2C12 statin 91.8 (no result: DENV2 CPE, F508del corr, ERp5 inh)

Assay outcomes as filed in PubChem BioAssay.
